Screens from PubChem.
Shown are actives, neighbours in structure and some others; about 1.7% of the full set was active somewhere.
Vif inh: inhibitors of HIV Vif | 340,000 tested, 0.35% active | inhibition, % at 7.49 µM | HEK293T cells, Vif self-association by quenched fluorescence, imaging, 24 h; in the data active = inhibition above about 50%, passing the limit was not always enough; inconclusive = no clear call, values can overlap the other calls; inactive = below about 31%
Runt-CBFb FRET: blocks binding of human RUNX1 Runt domain to CBFb | Cerulean-Runt/Venus-CBFb FRET ratio 530/480, 1 h | inhibition, % at 20 µM | 220,000 tested, 0.46% active | AID 1496;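 active = inhibition over about 50% at 20 µM in the single-dose screen, limit read from the data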;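 also: 0% = DMSO wells and 100% = excess unlabeled CBFb competitor control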
Target sequence (Q01196 whole entry, looked up, the tested form may be a part): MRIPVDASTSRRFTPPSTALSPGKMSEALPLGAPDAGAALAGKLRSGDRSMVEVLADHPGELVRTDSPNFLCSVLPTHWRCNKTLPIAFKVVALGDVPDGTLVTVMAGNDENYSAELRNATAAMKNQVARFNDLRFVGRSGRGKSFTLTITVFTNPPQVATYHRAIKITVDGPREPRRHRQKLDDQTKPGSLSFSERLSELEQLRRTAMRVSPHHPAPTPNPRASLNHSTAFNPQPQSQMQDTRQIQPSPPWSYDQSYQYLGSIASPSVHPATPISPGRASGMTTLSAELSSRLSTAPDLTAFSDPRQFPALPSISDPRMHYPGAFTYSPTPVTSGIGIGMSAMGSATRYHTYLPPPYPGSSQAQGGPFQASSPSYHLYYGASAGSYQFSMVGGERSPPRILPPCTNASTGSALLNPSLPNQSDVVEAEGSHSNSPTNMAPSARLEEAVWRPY
Target sequence (Q13951 whole entry, looked up, the tested form may be a part): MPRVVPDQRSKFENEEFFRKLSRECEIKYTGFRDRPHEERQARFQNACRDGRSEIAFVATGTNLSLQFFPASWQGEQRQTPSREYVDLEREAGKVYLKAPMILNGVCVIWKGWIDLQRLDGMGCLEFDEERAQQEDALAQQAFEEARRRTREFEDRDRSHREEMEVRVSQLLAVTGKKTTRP
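Assay system: Cerulean-Runt domain / Medium: Tris 50 mM pH 7.5, KCl, K2SO4, 0.01% BSA / Timing: protein complex preformed 1 h, compound exposure 1 h, room temperature, dark / Measured by: FRET, excitation 422 nm, emission at 530 and 480 nm / Evaluation: loss of energy transfer signal / Control set: 5 µM unlabeled CBFb as full-inhibition high control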
Rce1 inh: blocks yeast Ras-converting enzyme | Q03530 | yeast membranes, quenched prenylated peptide cleavage fluorescence | calls only | 290,000 tested, 0.27% active | AID 2563;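 active = fall in fluorescence gain of 50% or more versus controls, with final raw signal at or below 3038400; inconclusive = same 50% fall but final raw signal above 3038400; inactive = fall in fluorescence gain under 50%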;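 also: plate controls were neutral control wells for no effect and wells lacking membranes for full effect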
Runt-SMMHC FRET: Runt domain-CBFb-SMMHC interaction inhibition. inhibition, % at 20 µM. 220,000 tested, 0.74% active. Q01196+Q13951. Cerulean-Runt/Venus-CBFb-SMMHC FRET ratio 530/480, 1 h. AID 1434;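 active = mean inhibition across duplicate retests at 20 µM reaching about 50%, limit read from the data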;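 also: 0% = DMSO wells and 100% = wells with excess untagged CBFb-SMMHC; inhibitors lower the FRET ratio by blocking Runt binding to CBFb-SMMHC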
RanGTP-Imp inh: inhibitors of RanGTP-importin-beta interaction, primary screen, biochemical, FRET, CFP-Ran, YFP-importin-beta, homogeneous | 300,000 tested, 1.1% active | AID 2216 | inhibition, % (no concentration beside the values) | cell-free CFP-Ran/YFP-importin-beta FRET ratio;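 active = more than half of the replicate wells show a fall in the fluorescence ratio signal beyond about 16%, limit read from the data, passing the limit was not always enough; inconclusive = exactly half of the replicate wells pass the set limit; inactive = fewer than half of replicates pass the limit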;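 also: 0% = DMSO wells and 100% = Ran loaded with GDP instead of GTP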
* hit, by the source's call; i = inactive; ? = inconclusive; . = no result given; + = active, no number.

SMILES	Vif inh	Runt-CBFb FRET	Rce1 inh	Runt-SMMHC FRET	RanGTP-Imp inh
COCCN(CC(=O)Nc1cccc(C)c1C)C(=O)c1cc2c(s1)CCC2	4	.	.	.	.
CCOC(=O)C1CCCN(C(=O)CCCn2nnnc2CN2CCOCC2)C1 (stereo unspecified)	-4	.	i	.	0
COc1cc2c(cc1OC)CN(C1CCCN(Cc3cc(Cl)ccc3O)C1)CC2 (stereo unspecified)	-4	.	i	.	5
CC(C)c1ccc(NC(=O)CN2C(=O)NC3(CCCCCCC3)C2=O)cc1	12	.	.	.	.
O=c1[nH]c(SCc2ccccc2)nc2c1cnn2-c1ccc(F)cc1	6	0	i	-6	28*
COc1cc(C(=O)OCC(=O)N2CCC(C)CC2)cc2c1OCCO2	3	.	.	.	.
O=C(COC(=O)CC1SC(N2CCCC2)=NC1=O)Nc1c(F)c(F)c(F)c(F)c1F (stereo unspecified)	4	.	.	.	.
CCn1cc(S(=O)(=O)c2ccc(OC)cc2)c(=O)c2cc(F)c(N3CCN(C)CC3)cc21	0	.	+	.	1
Cc1ccc2nc3nc(NCC4CCCO4)c(C(=O)NC4CCCCC4)cc3c(=O)n2c1 (stereo unspecified)	.	.	i	.	177*
O=C(NNc1cc(N2CCOCC2)nc(N2CCOCC2)n1)c1ccc([N+](=O)[O-])cc1	0	3	i	3	63*
CCOc1ccccc1C(=O)NC(C(=O)OCn1nnc2ccccc2c1=O)C(C)C (stereo unspecified)	3	.	.	.	.
COC(=O)c1c(C(=O)OC)c2cc(C(=O)c3ccccc3)ccn2c1Cl	.	6	i	27	29*
C=CCn1c(=N)c(C(=O)OCC)cc2c(=O)n3cc(C)ccc3nc21	.	12	.	38	.
NC(=O)c1cc2ccccc2oc1=NCc1ccccc1	.	-3	i	2	6
O=[N+]([O-])c1ccccc1N/N=C/c1cccc(O)c1O	-2	0	i	0	-2
Oc1cccc2c3c(oc12)CCCC3	70*	.	i	.	0
CC1Oc2ccccc2C=C1/C=N/NC(=O)[C@@H](C)NC(=O)OC(C)(C)C (stereo partly specified)	-6	-1	+	-1	2
Cc1nnc(SCc2nnc(-c3cccs3)o2)n1C	-4	1	i	-3	3
COc1ccccc1NC(=O)CNC(=O)c1ccccc1	21	1	i	0	2
O=C(O)CCC(=O)N1CCN(c2nc(-c3ccccc3Cl)c3cc(Br)ccc3n2)CC1	.	36	i	85*	31*
CC1CN(c2cc(=O)n(-c3ccc(Cl)cc3)c(=O)[nH]2)CC(C)O1 (stereo unspecified)	3	0	.	-3	.
CC(=O)N1CCC(=NNC(=O)c2cc3ccccc3cc2O)CC1	51*	.	i	.	-5
CCOC(=O)C1=C(C)Nc2ccccc2N=C1NC(=O)c1oc2ccccc2c1COC	1	.	.	.	.
CSc1nc2ncc(C(=O)O)c(N)n2n1	51*	2	i	0	7
O=C(c1ccc2nc(-c3ccco3)c(-c3ccco3)nc2c1)N1CCN(c2ccccc2)CC1	-5	12	i	-12	23*
SMILES	Vif inh	Runt-CBFb FRET	Rce1 inh	Runt-SMMHC FRET	RanGTP-Imp inh
CCCCCCNC(=O)N[C@H](C(=O)NCCC[C@H]1CN2C(=NC[C@H]2C)N1CCC(c1ccccc1)c1ccccc1)C(C)O (stereo partly specified)	.	9	.	62*	.
Cc1nn2cc(-c3ccc(Cl)cc3)nc2s1	-5	2	i	-4	1
NC(=O)CC(NC(=O)c1ccc(Br)cc1)c1ccc(NC2CCCCC2)c([N+](=O)[O-])c1 (stereo unspecified)	-1	.	i	.	-6
CCOCCCN(C(=O)CNC(=O)c1ccco1)C(C(=O)NC1CCCC1)c1cccc(OC)c1 (stereo unspecified)	24	.	i	.	1
c1ccc(Nc2cccc3ccccc23)cc1	2	.	.	.	.
O=C1CCN(Cc2ccccc2)CCN1[C@H](CSc1ccccc1)Cc1ccccc1	-8	.	+	.	3
CCC(NC(=O)c1cc(COc2ccc(F)cc2Cl)on1)c1ccncc1 (stereo unspecified)	-10	.	i	.	4
CCOc1ccc(NCc2nnc(SCC(=O)Nc3nc(-c4ccccc4)cs3)n2-c2ccccc2)cc1	-9	-1	i	6	-1
O=c1oc2ccc3ccccc3c2c2c1SC(C(F)(F)F)C2 (stereo unspecified)	8	22	i	54*	10
O=C(c1cccc(C(F)(F)F)c1)C1CCCN(C(=O)/C=C/c2cnc[nH]2)C1 (stereo unspecified)	3	.	i	.	-6
COc1ccc(-c2cn3ccccc3n2)cc1[N+](=O)[O-]	.	0	+	1	4
Nc1ccc2c3c(cccc13)C(=O)N(c1ccccc1)C2=O	.	-307	i	-30	-14
CC(Oc1ccc(Cl)cc1Cl)C(=O)NCCCn1ccnc1 (stereo unspecified)	0	27	i	81*	-1
NC(=O)c1sc2nc(-c3ccccc3)ccc2c1N	61*	.	.	.	5
Fc1ccc(NC(=S)NCc2cccnc2)cc1	-6	0	i	-5	93*
CCOC(=O)c1cc(NC(=O)C2C3C=CC(O3)C2C(=O)O)cc(C(=O)OCC)c1 (stereo unspecified)	-6	.	i	.	-1
Cc1ccccc1OC(C)C(=O)N1CCC(Cc2ccccc2)CC1 (stereo unspecified)	-7	.	+	.	-1
CCCn1nnnc1SCC(=O)N1CCCCC1	57*	.	i	.	4
CCOc1ccc(/C=C2\CCCc3c2nc2ccccc2c3C(=O)O)cc1OC	i	.	i	.	29*
CN1CCc2c(sc(N)c2C(=O)c2ccc(Cl)cc2)C1	.	.	i	.	11
N#Cc1nc(-c2ccc(F)cc2)oc1N1CCN(C(=O)c2ccco2)CC1	17	.	i	.	-2
N#CC1=C(N)Oc2cc(N)ccc2C1C1CCCCC1 (stereo unspecified)	-2	50*	i	82*	97*
CCN(CC(=O)N1CCOCC1)S(=O)(=O)c1ccc(Cl)cc1	-7	.	i	.	2
O=C1CCC(c2ccccc2)N1C(=O)c1cccnc1 (stereo unspecified)	-9	-2	i	0	34*
CC(CCc1ccccc1)NCC(O)c1ccc(O)c(C(N)=O)c1 (stereo unspecified)	-1	-1	+	-2	0
SMILES	Vif inh	Runt-CBFb FRET	Rce1 inh	Runt-SMMHC FRET	RanGTP-Imp inh
O=C(Nc1ccc2nc(-c3ccccc3)[nH]c2c1)c1ccco1	-2	0	i	-2	-2
Cc1cc(C)cc(NC(=O)C2CCN(S(=O)(=O)c3ccc4[nH]c(=O)ccc4c3)CC2)c1	3	.	i	.	-2
Cn1c(C(=O)NCC2CCCO2)cc2c(=O)n3ccccc3nc21 (stereo unspecified)	.	23	i	61*	2
COc1cccc(SCc2noc(C(=O)NC(C)C)c2C(=O)NC(C)C)c1	24	.	i	.	7
Cc1ccc(C(=O)N/C(=C\c2sccc2C)C(=O)NCc2ccco2)cc1	51*	.	i	1	4
O=C(Cc1cccc2ccccc12)NCCOc1ccccc1F	-2	-1	i	-2	?
